Data as given in ChEMBL document CHEMBL5058577, “EUbOPEN Chemogenomics Library 2 (Multiplex)” (2022).

Test system: U2OS
Experiment: Multiplex assay against U2OS
Assay type: toxicity, cell-based
Conditions: human
Method in brief: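 Live cells were stained at seeding with Hoechst33342, BioTracker Green Microtubule Cytoskeleton Dye, MitoTracker Red and Annexin V Alexa Fluor 680. Following compound addition, they were imaged on a CQ1 microscope at 37°C and 5% CO2 and gated by CellPathfinder machine learning into Hoechst high-intensity objects or normal cells, with normal cells split into healthy, pyknosed or fragmented nuclei and pyknosed cells into mitotic or apoptotic. Tubulin, mitochondrial-mass and membrane-permeability phenotypes are per cents of healthy-nucleus cells.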

[1] = 12 h, 1 µM, compound concentration 1 uM, replicate 1
[2] = 12 h, 1 µM, compound concentration 1 uM, replicate 2
[3] = 12 h, 10 µM, compound concentration 10 uM, replicate 1
[4] = 12 h, 10 µM, compound concentration 10 uM, replicate 2
[5] = 24 h, 1 µM, compound concentration 1 uM, replicate 1
[6] = 24 h, 1 µM, compound concentration 1 uM, replicate 2
[7] = 24 h, 10 µM, compound concentration 10 uM, replicate 1
[8] = 24 h, 10 µM, compound concentration 10 uM, replicate 2
[9] = 48 h, 1 µM, compound concentration 1 uM, replicate 1
[10] = 48 h, 1 µM, compound concentration 1 uM, replicate 2
[11] = 48 h, 10 µM, compound concentration 10 uM, replicate 1
[12] = 48 h, 10 µM, compound concentration 10 uM, replicate 2

## Cl.NCCc1ccc(O)c(O)c1 [DOPAMINE HYDROCHLORIDE]
[1]
  Population Apoptotic (%): 100%
  Population Fragmented Nuclei (%): 23%
  Population Healthy Nuclei (%): 67%
  Population Hoechst High Intensity Objects (%): 3%
  Population Membrane Permeable-Phenotype (%): 5%
  Population Mitochondria Different-Phenotype (%): 1%
  Population Mitotic Cells (%): 0%
  Population Normal (%): 96%
  Population Pyknosed Nuclei (%): 9%
  Population Tubulin-Different-Phenotype (%): 2%
  Total Cell Count: 237
[2]
  Population Apoptotic (%): 83%
  Population Fragmented Nuclei (%): 15%
  Population Healthy Nuclei (%): 72%
  Population Hoechst High Intensity Objects (%): 1%
  Population Membrane Permeable-Phenotype (%): 8%
  Population Mitochondria Different-Phenotype (%): 2%
  Population Mitotic Cells (%): 16%
  Population Normal (%): 98%
  Population Pyknosed Nuclei (%): 11%
  Population Tubulin-Different-Phenotype (%): 5%
  Total Cell Count: 104
[3]
  Population Apoptotic (%): 80%
  Population Fragmented Nuclei (%): 21%
  Population Healthy Nuclei (%): 65%
  Population Hoechst High Intensity Objects (%): 3%
  Population Membrane Permeable-Phenotype (%): 2%
  Population Mitochondria Different-Phenotype (%): 1%
  Population Mitotic Cells (%): 20%
  Population Normal (%): 96%
  Population Pyknosed Nuclei (%): 12%
  Population Tubulin-Different-Phenotype (%): 1%
  Total Cell Count: 204
[4]
  Population Apoptotic (%): 75%
  Population Fragmented Nuclei (%): 18%
  Population Healthy Nuclei (%): 76%
  Population Hoechst High Intensity Objects (%): 0%
  Population Membrane Permeable-Phenotype (%): 4%
  Population Mitotic Cells (%): 25%
  Population Normal (%): 100%
  Population Pyknosed Nuclei (%): 4%
  Total Cell Count: 95
[5]
  Population Apoptotic (%): 90%
  Population Fragmented Nuclei (%): 18%
  Population Healthy Nuclei (%): 69%
  Population Hoechst High Intensity Objects (%): 4%
  Population Membrane Permeable-Phenotype (%): 7%
  Population Mitochondria Different-Phenotype (%): 2%
  Population Mitotic Cells (%): 10%
  Population Normal (%): 95%
  Population Pyknosed Nuclei (%): 11%
  Population Tubulin-Different-Phenotype (%): 5%
  Total Cell Count: 263
[6]
  Population Apoptotic (%): 80%
  Population Fragmented Nuclei (%): 14%
  Population Healthy Nuclei (%): 77%
  Population Hoechst High Intensity Objects (%): 1%
  Population Membrane Permeable-Phenotype (%): 4%
  Population Mitochondria Different-Phenotype (%): 1%
  Population Mitotic Cells (%): 20%
  Population Normal (%): 98%
  Population Pyknosed Nuclei (%): 7%
  Population Tubulin-Different-Phenotype (%): 2%
  Total Cell Count: 132
[7]
  Population Apoptotic (%): 92%
  Population Fragmented Nuclei (%): 18%
  Population Healthy Nuclei (%): 70%
  Population Hoechst High Intensity Objects (%): 2%
  Population Membrane Permeable-Phenotype (%): 4%
  Population Mitochondria Different-Phenotype (%): 0%
  Population Mitotic Cells (%): 8%
  Population Normal (%): 97%
  Population Pyknosed Nuclei (%): 10%
  Population Tubulin-Different-Phenotype (%): 1%
  Total Cell Count: 245
[8]
  Population Apoptotic (%): 87%
  Population Fragmented Nuclei (%): 15%
  Population Healthy Nuclei (%): 77%
  Population Hoechst High Intensity Objects (%): 0%
  Population Membrane Permeable-Phenotype (%): 1%
  Population Mitotic Cells (%): 12%
  Population Normal (%): 99%
  Population Pyknosed Nuclei (%): 7%
  Total Cell Count: 111
[9]
  Population Apoptotic (%): 90%
  Population Fragmented Nuclei (%): 17%
  Population Healthy Nuclei (%): 70%
  Population Hoechst High Intensity Objects (%): 2%
  Population Membrane Permeable-Phenotype (%): 5%
  Population Mitochondria Different-Phenotype (%): 3%
  Population Mitotic Cells (%): 9%
  Population Normal (%): 97%
  Population Pyknosed Nuclei (%): 11%
  Population Tubulin-Different-Phenotype (%): 4%
  Total Cell Count: 363
[10]
  Population Apoptotic (%): 89%
  Population Fragmented Nuclei (%): 14%
  Population Healthy Nuclei (%): 73%
  Population Membrane Permeable-Phenotype (%): 7%
  Population Mitochondria Different-Phenotype (%): 4%
  Population Mitotic Cells (%): 10%
  Population Tubulin-Different-Phenotype (%): 3%
  Total Cell Count: 172
[11]
  Population Apoptotic (%): 85%
  Population Fragmented Nuclei (%): 18%
  Population Healthy Nuclei (%): 66%
  Population Hoechst High Intensity Objects (%): 2%
  Population Membrane Permeable-Phenotype (%): 7%
  Population Mitochondria Different-Phenotype (%): 3%
  Population Mitotic Cells (%): 14%
  Population Normal (%): 97%
  Population Pyknosed Nuclei (%): 14%
  Population Tubulin-Different-Phenotype (%): 5%
  Total Cell Count: 338
[12]
  Population Apoptotic (%): 100%
  Population Fragmented Nuclei (%): 14%
  Population Healthy Nuclei (%): 76%
  Population Hoechst High Intensity Objects (%): 1%
  Population Membrane Permeable-Phenotype (%): 2%
  Population Mitochondria Different-Phenotype (%): 2%
  Population Mitotic Cells (%): 0%
  Population Normal (%): 98%
  Population Pyknosed Nuclei (%): 8%
  Population Tubulin-Different-Phenotype (%): 2%
  Total Cell Count: 179
